UPR CHOP act: activators of apoptotic CHOP UPR arm, primary screen, cell-based, CHO-CHOP luciferase reporter, luminescence, uHTS; activation, % at 10 µM; UPR activation; percent of tunicamycin response over DMSO baseline; AID 449763, 2010; 0.34% of 330,000 active;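 active = at 10 µM dose, activation of 40% or more, normalized to positive control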
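Test system: CHO-CHOP cells, stable luciferase reporter of PERK-eIF2a-CHOP signalling | Quantity: 500 CHO-CHOP cells per well | Buffer or medium: F12 plus 10% serum | Compound dosing: 10 µM single point, 0.5% DMSO | Schedule: 6 h compound treatment, 37 °C | Signal: Luciferase luminescence | Control set: Tunicamycin high control, DMSO low control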
XBP1 UPR activ: activators of adaptive XBP1 UPR arm, primary screen, cell-based, CHO-XBP1 luciferase reporter, luminescence, uHTS | IRE1-XBP1 UPR activation; percent of tunicamycin response, DMSO as zero | 0.33% of 330,000 active | AID 463104, 2010 | activation, % at 20 µM;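 active = versus positive control, 20 µM dose yields 30% or more activation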
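Assay system: IRE1-XBP1 luciferase reporter CHO line. Input: 1000 cells/well. Buffer or medium: F12 with 10% serum. Doses: 20 µM, 1% DMSO. Times: overnight seeding at 37 °C, 6 h compound treatment at 37 °C. Technique: Steady-Glo luciferase glow luminescence, 10 min after reagent addition.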
Mdm2-MdmX inh: inhibitors of human Mdm2-MdmX association, primary screen, cell-based, luminescence, split luciferase, SaOS-2, uHTS; SaOS-2 split-luciferase Mdm2/MdmX complementation; AID 485346, 2010; inhibition, % at 8 µM; 3% of 330,000 active; Protein Mdm4 (Homo sapiens) + E3 ubiquitin-protein ligase Mdm2 (Homo sapiens), …;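 active = inhibition of at least 50% at 8 µM in the primary screen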
Target sequence (O15151 whole entry, looked up): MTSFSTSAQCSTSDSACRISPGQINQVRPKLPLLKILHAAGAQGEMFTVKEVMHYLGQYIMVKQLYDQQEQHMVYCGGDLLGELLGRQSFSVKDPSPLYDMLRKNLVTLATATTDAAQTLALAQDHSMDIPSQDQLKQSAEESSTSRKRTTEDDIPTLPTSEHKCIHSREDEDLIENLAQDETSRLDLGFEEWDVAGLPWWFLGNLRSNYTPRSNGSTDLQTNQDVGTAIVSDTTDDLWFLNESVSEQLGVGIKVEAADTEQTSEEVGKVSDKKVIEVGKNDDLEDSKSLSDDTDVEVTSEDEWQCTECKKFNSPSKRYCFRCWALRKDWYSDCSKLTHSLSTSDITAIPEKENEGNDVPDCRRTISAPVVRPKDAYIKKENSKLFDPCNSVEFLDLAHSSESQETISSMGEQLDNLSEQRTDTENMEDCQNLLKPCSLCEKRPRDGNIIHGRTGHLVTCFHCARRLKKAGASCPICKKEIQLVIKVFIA
Target sequence (Q00987 whole entry, looked up): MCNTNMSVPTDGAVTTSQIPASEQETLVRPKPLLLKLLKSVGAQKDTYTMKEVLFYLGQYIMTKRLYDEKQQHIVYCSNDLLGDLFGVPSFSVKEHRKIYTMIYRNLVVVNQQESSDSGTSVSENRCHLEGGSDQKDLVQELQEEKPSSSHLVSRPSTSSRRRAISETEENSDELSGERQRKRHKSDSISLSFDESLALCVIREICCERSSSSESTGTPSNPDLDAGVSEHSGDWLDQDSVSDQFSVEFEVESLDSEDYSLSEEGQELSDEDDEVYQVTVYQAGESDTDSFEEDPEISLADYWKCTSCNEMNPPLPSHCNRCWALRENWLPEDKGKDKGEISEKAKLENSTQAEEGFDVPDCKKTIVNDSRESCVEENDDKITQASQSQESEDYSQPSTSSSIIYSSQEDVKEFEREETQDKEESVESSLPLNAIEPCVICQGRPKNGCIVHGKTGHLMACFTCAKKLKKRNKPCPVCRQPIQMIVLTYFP
UBC13 inh: UBC13 polyubiquitin chain formation inhibitors, primary screen, biochemical, TR-FRET, uHTS. Ubiquitin-conjugating enzyme E2 N (Homo sapiens), P61088. inhibition, % at 20 µM. 0.47% of 330,000 active. AID 485273, 2010; in the data active = inhibition above about 45%, passing the limit was not always enough
Apaf1 inhib: inhibitors of human Apaf-1 apoptosome, primary screen, biochemical, DEVD-Rh110 fluorescence, uHTS; inhibition, % at 20 µM; 0.71% of 330,000 active; reconstituted apoptosome caspase-3 activity; AID 489030, 2010; Apoptotic protease-activating factor 1 (Homo sapiens), O14727; active = inhibition of at least 40% at 20 µM
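Material: biochemical Apaf-1 apoptosome reconstitution. Medium: Hepes buffer, pH 7.5. Also added: cytochrome c activation, bis-DEVD rhodamine 110 substrate. Timing: 30 min compound preincubation, 50 min activation, room temperature. Measured by: rhodamine 110 fluorescence at Ex 480/Em 540 nm.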
Mdm2 MdmX conf: Mdm2-MdmX complex disruptors, retested hits, confirmation, luminescence, single concentration | shares compounds with Mdm2-MdmX inh | Mdm2-MdmX binding, luminescent assay | inhibition, % at 8 µM | 55% of 10,000 active | AID 489028, 2010; in the data active = inhibition above about 40%
FLuc counter: full-length luciferase signal inhibition, confirmation, counter-screen for Mdm2/MdmX interaction inhibitor project, cell-based, single concentration, SaOS-2 | shares compounds with Mdm2-MdmX inh | SaOS-2 full-length luciferase counterscreen, luminescence | inhibition, % at 8 µM | 77% of 6,200 active;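 active = mean inhibition at 8 µM reaching about 37%, which flags the compound as non-specific, limit read from the data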;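 note: p53-null SaOS-2 cells with luciferase driven by a doxycycline-inducible promoter; compound on cells about two nights before reading with doxycycline added after day one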
A number is an active result; – = inactive; · = not tested or not shown; ! = a repeat was not active. Most compounds without a hit are left out; they make up all but 4.1% or so of the library.

SMILES	UPR CHOP act	XBP1 UPR activ	Mdm2-MdmX inh	UBC13 inh	Apaf1 inhib	Mdm2 MdmX conf	FLuc counter
C[C@@H]1C(=O)N(c2ccccc2)[C@@H]1c1ccncc1	–	–	–	·	–	·	·
COc1cc(C2C(C#N)=C(N)Oc3cc(N)ccc32)cc(OC)c1OC (stereo unspecified)	–	–	88	–	–	66	68
COc1ccc(OCCn2cc(/C=C(\C#N)C(=O)NCc3ccco3)c3ccccc32)cc1	–	–	75	–	–	42	51
Cc1cc(C)cc(NC(=O)CSc2nc3[nH]ncc3c(=O)[nH]2)c1	–	–	60	–	–	62	50
CCC1CCc2sc(C(=O)NCC(c3ccc(OC)cc3)N3CCCC3)cc2C1 (stereo unspecified)	–	–	50	–	46	–	·
COc1cc(OC)cc(-c2nnc(NC(=O)c3ccc4c(c3)OCCO4)o2)c1	–	–	53	–	–	–	·
COc1ccccc1N1CCN(C(=O)C2c3ccccc3Oc3ccccc32)CC1	–	–	64.3	–	–	56.0	88.8
Cc1ccc(NS(=O)(=O)c2ccc(-c3cnc(C4CC4)o3)cc2)cc1	–	–	53	–	–	51	50
COc1ccc2[nH]c3c(N4CC(C)OC(C)C4)ncnc3c2c1 (stereo unspecified)	–	–	–	–	–	·	·
COC(=O)/C=C/c1ccc(OC(=O)c2ccncc2)cc1	–	–	–	–	–	·	·
Cc1cnc(NC(=O)c2nn(C)cc2[N+](=O)[O-])s1	–	–	–	–	–	·	·
Cc1ccc2occ(/C=N/NC(=O)c3ccccc3O)c(=O)c2c1	–	–	81	–	–	66	46
CCn1c(=O)n(CC)c2cc(N3CCCC3)c(NC(=O)c3cc(Cl)ccc3OC)cc21	–	–	64	–	–	–	·
COc1cc(C(=O)Nc2ccc3nc(N4CCN(C)CC4)cc(C)c3c2)cc(OC)c1OC	–	–	53	–	–	–	·
CC(=O)OCC1O[C@@H](O[C@@H]2C[C@H]3C(C)(C)[C@H](OC(C)=O)CC[C@]3(C)[C@H]3CC[C@]45C[C@]4(CC[C@H]5[C@@H](C)C[C@@H](O)[C@H](O)C(C)(C)O)[C@@]32C)[C@H](O)[C@@H](O)[C@@H]1O (stereo partly specified)	–	–	93	93	–	–	·
CN(C)S(=O)(=O)c1cccc(NC(=O)c2cc(-c3cccs3)nn2-c2cccc(Cl)c2)c1	–	–	50	–	–	58	65
Cc1ccc(S(=O)(=O)N(CC(=O)Nc2cccc(C(F)(F)F)c2)C(=O)N2CCN(C)CC2)cc1	–	–	–	–	–	·	·
CCN(C(=O)c1cc2c(=O)[nH]c3ccc(C)cc3c2s1)c1cccc(C)c1	–	–	–	–	–	52	64
Cc1cc(C2=NNC(=NC3CC3)SC2)c(C)n1-c1ccccc1F	–	–	99	–	–	99	–
Cc1cc(C)nc(NC(=S)NC(=O)c2ccccc2F)n1	–	–	–	–	–	·	·
Cc1cc(-c2ccccc2)nc(N2CCN(c3ccccn3)CC2)n1	–	–	59	–	–	–	·
COc1ccc(-c2nc3cc(C)ccn3c2NCC2CCCO2)cc1OC (stereo unspecified)	–	–	–	–	–	·	·
COc1ccc(CC(=O)NCc2ccc(Cl)cc2)cc1S(=O)(=O)N1CCOCC1	–	–	–	–	–	·	·
O=C(Nc1ccccc1C(=O)NC1CC1)c1ccc([N+](=O)[O-])o1	–	–	–	–	–	·	·
COc1cc2c3c(c1)C(C)=CC(C)(C)N3C(=O)C2=O	–	–	56	–	–	–	·
SMILES	UPR CHOP act	XBP1 UPR activ	Mdm2-MdmX inh	UBC13 inh	Apaf1 inhib	Mdm2 MdmX conf	FLuc counter
O=C(NCCCN1CCN(c2ccccc2F)CC1)Nc1ccccc1[N+](=O)[O-]	–	–	–	–	–	·	·
Cc1ccc(NC(=O)CSc2nc3ccccc3nc2N2CCCC2)cc1	–	–	–	–	–	·	·
Oc1c(I)cc(I)c2cccnc12	–	–	92.5	–	–	71.8	39.4
O=C(O)CNC(=O)CCCn1nnc2ccccc2c1=O	–	–	–	–	–	·	·
CCn1c(=S)sc2c(=O)n(CC(=O)Nc3ccc(OC)c(Cl)c3)c(C)nc21	–	–	–	–	–	·	·
FC(F)(F)c1nc(-c2ccncc2)ncc1-c1nnnn1-c1ccccc1	–	–	–	–	–	·	·
CCNCc1cc(Br)c(OCC(=O)Nc2ccccc2)c(OC)c1	–	–	–	–	–	·	·
COc1ccc(NC(=O)c2cc3nc(-c4ccccc4)cc(-c4ccccc4)n3n2)c(OC)c1	–	–	63.7	–	–	–	·
COc1ccc(-c2n[nH]c(C(F)(F)F)c2-c2cc3ccccc3o2)c(O)c1	–	–	81	–	–	43	47
COc1ccc(C(CNC(=O)c2oc3cc(C)c(C)cc3c2C)N2CCCCC2)cc1 (stereo unspecified)	–	–	51	–	–	–	·
COc1cccc(/C=N/Nc2ncnc3scc(-c4ccccc4)c23)c1O	–	–	82	–	–	80	–
CCC(C)Sc1cc(-c2nc3cc(C)ccn3c2NC2CCCCC2)ccc1OC (stereo unspecified)	–	–	84.3	–	–	–	·
O=[N+]([O-])c1ccc(-c2nc(-c3cccs3)c(-c3cccs3)[nH]2)cc1	–	–	55.7	–	–	–	·
CCC1CSC(Nc2ccc(C(=O)/C=C/c3cccc(C)c3)cc2)=N1 (stereo unspecified)	–	–	–	–	–	·	·
CCCCOC(=O)Nc1sc2c(c1C(=O)OC)CCC2	–	–	–	–	–	·	·
COc1ccc(C)cc1NC(=O)CSc1nnc(CC(=O)Nc2ccccc2C)n1C	–	–	–	–	–	·	·
CCOC(=O)c1ccc(NC(=O)c2nc[nH]c2C(=O)NCCCNC(=O)c2[nH]cnc2C(=O)Nc2ccc(C(=O)OCC)cc2)cc1	–	–	–	–	–	·	·
COc1ccccc1C/C(N)=N/OC(=O)c1ccc2c(c1)OCO2	–	–	78	–	–	41	70
O=C(COC(=O)C1CCC1)NCc1ccc(Cl)cc1Cl	–	–	–	–	–	·	·
COc1ccccc1NCC(=O)N/N=C/c1cccnc1	–	–	–	–	–	·	·

Compound activity (PubChem BioAssay)
